High-throughput results from PubChem.
Hits are enriched below; roughly 2.5% of the tested compounds scored in any of these assays.
PAD4 inh: blocks human protein arginine deiminase 4; recombinant PAD4, RCA probe fluorescence polarization; inhibition, % at 6.36 µM; actives 0.41% (n = 330,000);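 active means percent inhibition above a cutoff equal to the mean of all tested compounds plus 3 SD, cut at about 15% in these data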;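 further: 0% = PAD4 with RCA probe and DMSO and 100% = probe without PAD4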
GSTO1 inh: GSTO1 inhibition, counter-screen for RBBP9 inhibitors | P78417 | recombinant GSTO1, activity-based probe fluorescence polarization | inhibition, % at 5.96 µM | actives 1.1% (n = 300,000);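 active means inhibition above the campaign mean inhibition plus 3 SD, cut at about 35% in these data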;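 further: 0% = GSTO1-1 with DMSO and 100% = wells lacking GSTO1-1 enzyme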
Fh CTSL1 inh: cathepsin L1 inhibition, PFM18AAP counter-screen; recombinant F. hepatica cathepsin L1, Z-Leu-Arg-MCA fluorescence; inhibition, % at 5.96 µM; actives 0.49% (n = 300,000);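 active means inhibition above the mean of all tested compounds plus 3 SD, set per screening campaign, cut at about 17% in these data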;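 further: 0% = plate median of test compound wells and 100% = 1 µM Z-Phe-Ala-diazomethylketone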
PRMT1 FP inh: PRMT1 (human) inhibition, primary screen; Q99873; recombinant PRMT1, activity-based probe fluorescence polarization; inhibition, % at 2.79 µM; actives 1.3% (n = 370,000); AID 652257;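 active means inhibition above about 21% made by adding two undisclosed values, limit read from the data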
TDP2 inh: TDP2 (human) inhibition, absorbance primary screen; O95551; recombinant TDP2, T5PNP hydrolysis, p-nitrophenol absorbance 415 nm; inhibition, % at 12.8 µM; actives 0.34% (n = 370,000); AID 720702;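 active means inhibition above the mean of all tested compounds plus 3 SD, set per campaign, cut at about 25% in these data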;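 further: 0% = DMSO with enzyme and 100% = buffer with substrate but no TDP2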
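System – recombinant human TDP2 · Amount – 120 nM TDP2 per well · Buffer or medium – Mg2+-containing Tris-HCl buffer, pH 7.5 · Reagent – T5PNP substrate, 5 mM · Dosing – 12.8 µM single point, 1% DMSO · Incubation – 2 h at 37 °C · Measured by – epi absorbance · Read-out basis – percent inhibition · Benchmarks – high control without enzyme, low control DMSO plus TDP2 · Repeats – singlicate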
* marks the source's active call; other numbers are inactive results.

Screening COC(=O)C1CN(C2CCCC2)CCS(=O)(=O)N1Cc1cn(Cc2ccc(Cl)cc2)nn1 (stereo unspecified) returned PRMT1 FP inh 0 and TDP2 inh 4.
`Cc1ccc(-c2csc(=S)[nH]2)cc1` gave PAD4 inh 1, GSTO1 inh -2, Fh CTSL1 inh 4, PRMT1 FP inh 22* and TDP2 inh -9.
For COc1cccc(/C=N/Nc2ncnc3c2[nH]c2ccc(C)cc23)c1OC the results were PAD4 inh 0, GSTO1 inh 37*, Fh CTSL1 inh -2, PRMT1 FP inh -2 and TDP2 inh 10.
For Cc1ccc(C)c(NC(=S)c2ccc3ccccc3n2)c1 the results were PAD4 inh 0, GSTO1 inh 6, Fh CTSL1 inh 0, PRMT1 FP inh 1 and TDP2 inh 7.
`COC(=O)[C@]1(CNC(=O)C(C)(C)C)CC(=O)N(Cc2ccc(Cl)cc2)[C@@H]1c1ccc(OC)cc1` gave PRMT1 FP inh -3 and TDP2 inh -5.
`COc1ccc(N2C3=C(CC4=C2CC(C)(C)CC4=O)C(=O)CC(C)(C)C3)cc1` gave PAD4 inh -2, GSTO1 inh 15, Fh CTSL1 inh 0, PRMT1 FP inh 23* and TDP2 inh 13.
`CC(CCN1CCC(C(O)(c2ccccc2)c2ccccc2)CC1)Oc1cccc(C(F)(F)F)c1` (stereo unspecified) gave PRMT1 FP inh 2 and TDP2 inh 3.
For CCOC(=O)CC[C@H]1CC[C@]2(CCCN(C(=O)c3ccc4ccccc4n3)C2)O1 the results were PRMT1 FP inh 3 and TDP2 inh 6.
For COc1ccc(N2C(=O)CSC23C(=O)N2c4c(cccc43)C(C)=CC2(C)C)cc1 (stereo unspecified) the results were PAD4 inh 11, GSTO1 inh -11, Fh CTSL1 inh 5, PRMT1 FP inh 5 and TDP2 inh -17.
`Cc1ccc2[nH]cc(C(=O)CCl)c2c1` gave PAD4 inh 2, GSTO1 inh 93*, Fh CTSL1 inh 61*, PRMT1 FP inh 3 and TDP2 inh -4.
`CC1=CC(C)(C)Nc2ccc(OC(=O)CN3C(=O)c4ccccc4C3=O)cc21` gave PAD4 inh -5, GSTO1 inh 56*, Fh CTSL1 inh -2, PRMT1 FP inh -1 and TDP2 inh -6.
`C=CCn1c(SCC(=O)NCCOC)nc2scc(-c3ccco3)c2c1=O` gave PAD4 inh -1, GSTO1 inh 3, Fh CTSL1 inh 7, PRMT1 FP inh 47* and TDP2 inh 5.
`Cc1ccccc1NC(=O)[C@H]1CC(=O)O[C@@H]1c1ccccc1` gave PRMT1 FP inh -1 and TDP2 inh 3.
Screening COc1cccc(OCC(O)CN2CCC(CN3C(=O)c4cccc5cccc(c45)C3=O)CC2)c1 (stereo unspecified) returned PAD4 inh -2, GSTO1 inh 1, Fh CTSL1 inh 33*, PRMT1 FP inh 0 and TDP2 inh 7.
`COc1cc2c(cc1NC(=S)Nc1cccc(C)c1)oc1ccccc12` gave PAD4 inh 4, GSTO1 inh 36*, Fh CTSL1 inh 2, PRMT1 FP inh -1 and TDP2 inh -3.
For Cc1nc(SC2CC(=O)N(c3cc(Cl)cc(Cl)c3)C2=O)nc2c1CCCC2 (stereo unspecified) the results were PAD4 inh -3, GSTO1 inh 1, Fh CTSL1 inh 0, PRMT1 FP inh 24* and TDP2 inh 0.
Screening Cc1c(NC(=O)COc2cccc(Cl)c2Cl)c(=O)n(-c2ccccc2)n1C returned PAD4 inh -12, GSTO1 inh 0, Fh CTSL1 inh 23*, PRMT1 FP inh -3 and TDP2 inh -23.
`COc1ccc(CCNC(=O)Nc2cccs2)c(OC)c1` gave PAD4 inh 1, GSTO1 inh -4, Fh CTSL1 inh -1, PRMT1 FP inh 23* and TDP2 inh -11.
`O=C1c2ccccc2-c2onc3ccc(NCCCn4ccnc4)c1c23` gave PAD4 inh 106*, GSTO1 inh 105* and Fh CTSL1 inh 1.
Cc1ccc(OC(=O)COc2ccccc2C)c(-n2nc3ccccc3n2)c1 was read as PAD4 inh -2, GSTO1 inh 1, Fh CTSL1 inh -18, PRMT1 FP inh 24* and TDP2 inh -6.
For COc1ccc(Cn2cc(COC(=O)NCCc3c[nH]c4ccccc34)nn2)cc1 the results were PRMT1 FP inh 0 and TDP2 inh 11.
